pIC50: −log10 of the molar value.
Key:
[1] = test system: CNE-2; assay: Anticancer activity against human CNE2 cells assessed as reduction in cell viability incubated for 48 hrs MTT assay; type: functional, cell-based; conditions: CNE-2, 48 h
How it was run: (§1)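 MTT assay on human hepatocarcinoma SMMC-7721, lung carcinoma A549 and nasopharyngeal carcinoma CNE2 cells, with matrine as comparator and cisplatin as positive control. IC50 is the concentration that lowers optical density of treated cells by 50% versus untreated cells, given as the mean ± SD of three experiments.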

[2] = test system: SMMC-7721; assay: Induction of apoptosis in human SMMC7721 cells assessed as early apoptotic cells level at 20 uM incubated for 24 hrs by Annexin V-FITC/PI dual staining based flow cytometry (reference value: 1%); type: functional
How it was run: (§2)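 CNE2 and SMMC-7721 cells were treated for 24 h at 0, 5, 10 or 30 µM, or at 0, 10, 20 or 50 µM depending on compound. Cells were stained with Annexin V-FITC/propidium iodide and quantified by flow cytometry. Apoptotic cells were counted as AV+/PI− (lower right) plus AV+/PI+ (upper right) quadrants.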

[3] = test system: CNE-2; assay: Induction of apoptosis in human CNE2 cells assessed as late apoptotic cells level at 50 uM incubated for 24 hrs by Annexin V-FITC/PI dual staining based flow cytometry (reference value: 1.37%); type: functional; how it was run: as §2
[4] = test system: SMMC-7721; assay: Anticancer activity against human SMMC7721 cells assessed as reduction in cell viability incubated for 48 hrs MTT assay; type: functional, cell-based; conditions: SMMC-7721, 48 h; how it was run: as §1
[5] = test system: SMMC-7721; assay: Induction of apoptosis in human SMMC7721 cells assessed as viable cells level at 10 uM incubated for 24 hrs by Annexin V-FITC/PI dual staining based flow cytometry (reference value: 96.2%); type: functional; how it was run: as §2
[6] = test system: A549; assay: Anticancer activity against human A549 cells assessed as reduction in cell viability incubated for 48 hrs MTT assay; type: functional, cell-based; conditions: A549, 48 h; how it was run: as §1
[7] = test system: CNE-2; assay: Induction of apoptosis in human CNE2 cells assessed as viable cells level at 20 uM incubated for 24 hrs by Annexin V-FITC/PI dual staining based flow cytometry (reference value: 91.6%); type: functional; how it was run: as §2
[8] = test system: CNE-2; assay: Induction of apoptosis in human CNE2 cells incubated for 24 hrs by Annexin V-FITC/PI dual staining based flow cytometry; type: functional, cell-based; how it was run: as §2
[9] = test system: SMMC-7721; assay: Induction of apoptosis in human SMMC7721 cells assessed as late apoptotic cells level at 20 uM incubated for 24 hrs by Annexin V-FITC/PI dual staining based flow cytometry (reference value: 1.6%); type: functional; how it was run: as §2
[10] = test system: SMMC-7721; assay: Induction of apoptosis in human SMMC7721 cells assessed as viable cells level at 20 uM incubated for 24 hrs by Annexin V-FITC/PI dual staining based flow cytometry (reference value: 96.2%); type: functional; how it was run: as §2
[11] = test system: CNE-2; assay: Induction of apoptosis in human CNE2 cells assessed as necrotic cells level at 50 uM incubated for 24 hrs by Annexin V-FITC/PI dual staining based flow cytometry (reference value: 3.43%); type: functional; how it was run: as §2
[12] = test system: SMMC-7721; assay: Induction of apoptosis in human SMMC7721 cells incubated for 24 hrs by Annexin V-FITC/PI dual staining based flow cytometry; type: functional, cell-based; how it was run: as §2
[13] = test system: SMMC-7721; assay: Induction of apoptosis in human SMMC7721 cells assessed as early apoptotic cells level at 50 uM incubated for 24 hrs by Annexin V-FITC/PI dual staining based flow cytometry (reference value: 1%); type: functional; how it was run: as §2
[14] = test system: CNE-2; assay: Induction of apoptosis in human CNE2 cells assessed as viable cells level at 50 uM incubated for 24 hrs by Annexin V-FITC/PI dual staining based flow cytometry (reference value: 91.6%); type: functional; how it was run: as §2
[15] = test system: SMMC-7721; assay: Induction of apoptosis in human SMMC7721 cells assessed as late apoptotic cells level at 50 uM incubated for 24 hrs by Annexin V-FITC/PI dual staining based flow cytometry (reference value: 1.6%); type: functional; how it was run: as §2
[16] = test system: SMMC-7721; assay: Induction of apoptosis in human SMMC7721 cells assessed as necrotic cells level at 50 uM incubated for 24 hrs by Annexin V-FITC/PI dual staining based flow cytometry (reference value: 1.18%); type: functional; how it was run: as §2
[17] = test system: CNE-2; assay: Induction of apoptosis in human CNE2 cells assessed as late apoptotic cells level at 20 uM incubated for 24 hrs by Annexin V-FITC/PI dual staining based flow cytometry (reference value: 1.37%); type: functional; how it was run: as §2
[18] = test system: CNE-2; assay: Induction of apoptosis in human CNE2 cells assessed as early apoptotic cells level at 50 uM incubated for 24 hrs by Annexin V-FITC/PI dual staining based flow cytometry (reference value: 3.56%); type: functional; how it was run: as §2
[19] = test system: SMMC-7721; assay: Induction of apoptosis in human SMMC7721 cells assessed as viable cells level at 50 uM incubated for 24 hrs by Annexin V-FITC/PI dual staining based flow cytometry (reference value: 96.2%); type: functional; how it was run: as §2
[20] = test system: SMMC-7721; assay: Induction of apoptosis in human SMMC7721 cells assessed as necrotic cells level at 20 uM incubated for 24 hrs by Annexin V-FITC/PI dual staining based flow cytometry (reference value: 1.18%); type: functional; how it was run: as §2
[21] = test system: SMMC-7721; assay: Induction of apoptosis in human SMMC7721 cells assessed as early apoptotic cells level at 10 uM incubated for 24 hrs by Annexin V-FITC/PI dual staining based flow cytometry (reference value: 1%); type: functional; how it was run: as §2
[22] = test system: SMMC-7721; assay: Induction of apoptosis in human SMMC7721 cells assessed as necrotic cells level at 10 uM incubated for 24 hrs by Annexin V-FITC/PI dual staining based flow cytometry (reference value: 1.18%); type: functional; how it was run: as §2
[23] = test system: CNE-2; assay: Induction of apoptosis in human CNE2 cells assessed as early apoptotic cells level at 20 uM incubated for 24 hrs by Annexin V-FITC/PI dual staining based flow cytometry (reference value: 3.56%); type: functional; how it was run: as §2
[24] = test system: SMMC-7721; assay: Induction of apoptosis in human SMMC7721 cells assessed as late apoptotic cells level at 10 uM incubated for 24 hrs by Annexin V-FITC/PI dual staining based flow cytometry (reference value: 1.6%); type: functional; how it was run: as §2
[25] = test system: CNE-2; assay: Induction of apoptosis in human CNE2 cells assessed as necrotic cells level at 20 uM incubated for 24 hrs by Annexin V-FITC/PI dual staining based flow cytometry (reference value: 3.43%); type: functional; how it was run: as §2

`COc1ccc2c(c1)c(/C=C1\CC[C@@H]3[C@H]4CCCN5CCC[C@@H](CN3C1=O)[C@@H]45)cn2Cc1cccc(Cl)c1` gave a pIC50 [1] of 5.47, an Activity [2] of 40.6% and an Activity [3] of 28.3%. It also gave a pIC50 [4] of 5.40, an Activity [5] of 60.3% and a pIC50 [6] of 5.30. The Activity [7] was 58.7%, the Activity [8] was “Dose-dependent effect” and the Activity [9] was 18.2%. For the same compound, the Activity [10] was 38.6%, the Activity [11] was 4.62% and the Activity [12] was “Dose-dependent effect”. The Activity [13] was 15.5%, the Activity [14] was 21.2% and the Activity [15] was 79.5%. The Activity [16] was 2.91%, the Activity [17] was 8.7% and the Activity [18] was 45.9%. It also gave an Activity [19] of 2.15%, an Activity [20] of 2.53% and an Activity [21] of 35.6%. It also gave an Activity [22] of 0.69%, an Activity [23] of 29.9% and an Activity [24] of 3.4%. It also gave an Activity [25] of 2.7%.

For `O=C1/C(=C/c2cn(Cc3ccccc3Cl)c3ccccc23)CC[C@@H]2[C@H]3CCCN4CCC[C@@H](CN12)[C@@H]34`, the pIC50 [1] was 4.76, the pIC50 [4] was 4.76 and the pIC50 [6] was 4.74.

Compound `Cc1ccccc1Cn1cc(/C=C2\CC[C@@H]3[C@H]4CCCN5CCC[C@@H](CN3C2=O)[C@@H]45)c2ccccc21` has a pIC50 [1] of 4.97, a pIC50 [4] of 4.92 and a pIC50 [6] of 4.92.

`O=C1/C(=C/c2cn(Cc3ccc(OCc4ccccc4)cc3)c3ccccc23)CC[C@@H]2[C@H]3CCCN4CCC[C@@H](CN12)[C@@H]34` was tested, and the pIC50 [1] was 4.93, the pIC50 [4] was 5.01 and the pIC50 [6] was 4.90.

In the case of `COc1ccc(Cn2cccc2/C=C2\CC[C@@H]3[C@H]4CCCN5CCC[C@@H](CN3C2=O)[C@@H]45)cc1`, the pIC50 [1] was 4.54, the pIC50 [4] was 4.38 and the pIC50 [6] was 4.41.

`COc1ccc2c(c1)c(/C=C1\CC[C@@H]3[C@H]4CCCN5CCC[C@@H](CN3C1=O)[C@@H]45)cn2Cc1ccc(Cl)cc1` was tested, and the pIC50 [1] was 5.33, the pIC50 [4] was 5.25 and the pIC50 [6] was 5.15.

In the case of `O=C1/C(=C/c2cccn2Cc2ccc(F)cc2)CC[C@@H]2[C@H]3CCCN4CCC[C@@H](CN12)[C@@H]34`, the pIC50 [1] was 4.58, the pIC50 [4] was 4.47 and the pIC50 [6] was 4.50.

Compound `O=C1/C(=C/c2cn(Cc3ccc(OC(F)(F)F)cc3)c3ccc(Br)cc23)CC[C@@H]2[C@H]3CCCN4CCC[C@@H](CN12)[C@@H]34` has a pIC50 [1] of 5.22, a pIC50 [4] of 4.94 and a pIC50 [6] of 5.04.

For `CC(C)(C)c1cc(Cn2cccc2/C=C2\CC[C@@H]3[C@H]4CCCN5CCC[C@@H](CN3C2=O)[C@@H]45)cc(C(C)(C)C)c1`, the pIC50 [1] was < 4.40, the pIC50 [4] was < 4.40 and the pIC50 [6] was < 4.40.

`O=C1/C(=C/c2ccc3c(ccn3Cc3cccc(Cl)c3)c2)CC[C@@H]2[C@H]3CCCN4CCC[C@@H](CN12)[C@@H]34` showed a pIC50 [1] of 4.84, a pIC50 [4] of 4.59 and a pIC50 [6] of 4.52.

Compound `O=C1/C(=C/c2cccn2Cc2ccccc2Cl)CC[C@@H]2[C@H]3CCCN4CCC[C@@H](CN12)[C@@H]34` has a pIC50 [1] of 4.58, a pIC50 [4] of 4.59 and a pIC50 [6] of 4.58.

Work on `O=C1/C(=C/c2cccn2Cc2ccc(Br)cc2)CC[C@@H]2[C@H]3CCCN4CCC[C@@H](CN12)[C@@H]34` yielded a pIC50 [1] of 4.75, a pIC50 [4] of 4.75 and a pIC50 [6] of 4.64.

With `COc1ccc(Cn2ccc3c(/C=C4\CC[C@@H]5[C@H]6CCCN7CCC[C@@H](CN5C4=O)[C@@H]67)cccc32)cc1` the pIC50 [1] was 4.81, the pIC50 [4] was 4.55 and the pIC50 [6] was 4.55.

Source: ChEMBL document CHEMBL4184236, “Design, synthesis and biological evaluation of matrine derivatives as potential anticancer agents” (Bioorg Med Chem Lett, 2018)
